mABHD4 FP: inhibits mouse alpha/beta hydrolase domain 4; Q8VD66; purified mABHD4, FP-Rh probe fluorescence polarization; inhibition, % at 8.92 µM; hit rate 0.54% among 370,000;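 active = inhibition exceeding the mean over every tested compound plus 3 SD, cut at about 30% in these data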
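System: mouse ABHD4 enzyme, wild type / Medium: HEPES pH 7.0, NaCl, Pluronic buffer / Reagent: FP-Rh activity-based fluorescent probe / Control set: S159A mutant high control, sample median low control / Detection: fluorescence polarization with parallel and perpendicular emission, 525/598 nm / Schedule: 45 min + 60 min at 25 °C / Compound dosing: 8.92 µM, single dose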
pPAFAH FP inh: inhibitors of human plasma PAF acetylhydrolase (pPAFAH); Q13093; recombinant pPAFAH, FP-rhodamine probe fluorescence polarization; inhibition, % at 3.39 µM; hit rate 1.5% among 330,000; AID 463082;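 active = inhibition above the mean inhibition across the screen plus 3 SD, cut at about 25% in these data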;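 also: inhibitors block binding of the rhodamine activity-based probe so polarization drops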
Target sequence (Q13093 whole entry, looked up): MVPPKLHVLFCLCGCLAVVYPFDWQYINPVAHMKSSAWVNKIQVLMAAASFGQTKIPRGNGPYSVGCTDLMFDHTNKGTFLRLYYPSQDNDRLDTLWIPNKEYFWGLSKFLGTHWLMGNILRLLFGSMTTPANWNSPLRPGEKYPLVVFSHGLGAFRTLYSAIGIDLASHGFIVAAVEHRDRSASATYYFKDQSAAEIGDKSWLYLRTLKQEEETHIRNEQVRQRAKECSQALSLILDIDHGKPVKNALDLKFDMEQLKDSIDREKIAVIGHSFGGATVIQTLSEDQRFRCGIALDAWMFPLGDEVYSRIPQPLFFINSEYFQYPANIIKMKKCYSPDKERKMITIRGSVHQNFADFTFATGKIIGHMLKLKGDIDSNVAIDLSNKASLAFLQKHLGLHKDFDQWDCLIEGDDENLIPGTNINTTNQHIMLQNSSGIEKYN
HTRA1 inhibitor: HTRA1 (human) protease inhibition; recombinant HTRA1, FP-rhodamine activity-based probe, fluorescence polarization; inhibition, % at 5.96 µM; AID 504803; Q92743; hit rate 0.5% among 340,000; in the data active = inhibition above about 36%
TCR-CD3 inh: inhibitors of human TCR-CD3 interaction; hit rate 0.37% among 360,000; inhibition, % at 9.4 µM; TAMRA-labeled TCR probe fluorescence, biochemical; in the data active = inhibition above about 19%;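 also: recombinant mutant TCR 2C K166C tagged with TAMRA read by polarization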
SIAE inh: human SIAE inhibition, primary screen. Q9HAT2. SIAE FP-Rh probe binding, fluorescence polarization. inhibition, % at 9.66 µM. hit rate 0.69% among 370,000. AID 1053197;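 active = inhibition above a cutoff: mean of compounds within the control limits plus 3 SD of those, cut at about 17% in these data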
A number is an active result; n = inactive; x = no result shown. In the library only some 2.3% were active in any assay of this set; here they are far more common.

SMILES	mABHD4 FP	pPAFAH FP inh	HTRA1 inhibitor	TCR-CD3 inh	SIAE inh
Cc1oc2ccc(NS(=O)(=O)c3ccccc3)cc2c1C(=O)Nc1ccccc1	n	33	n	n	n
CN[C@H]1C[C@H]2c3[nH]c4cccc(-c5cccc(C)c5)c4c3CCN2C(=O)[C@H]1[C@H](C)O	n	x	x	x	n
CCOC(=O)C1(Cc2ccccc2)CCN(Cc2cccc(C#N)c2)CC1	n	x	x	x	n
O=C(Nc1ccc2c(c1)CCC2)Nc1ccc2c(c1)OCO2	n	25	n	n	n
CC1(C)c2ssc(=S)c2-c2ccccc2N1C(=O)c1ccco1	n	n	n	n	22
O=C(COC(=O)c1ccc[nH]c1=O)NC1CCCCCC1	n	n	n	n	n
O=C(c1cccc(F)c1)N(Cc1ccccn1)CC1CCCO1 (stereo not drawn)	n	x	x	x	n
COc1ccc(C(C(=O)NC(C)(C)C)n2c(-c3ccc(-c4ccccc4)cc3)nc3ccccc32)cc1 (stereo not drawn)	n	x	x	n	n
Cc1ccc(Cl)cc1NS(=O)(=O)Cc1ccccc1	n	30	n	n	n
O=C(COC(=O)CC1CCCC1)Nc1ccc(OC(F)F)cc1	n	28	n	n	n
COc1ccc(NS(=O)(=O)c2ccc(C)c(C(=O)N(C)Cc3ccc(C)cc3)c2)cc1	n	28	n	n	n
CCCOc1ccc(C(=O)ON=C2CCN(C)CC2)cc1	n	26	n	n	n
O=C1N=C(N2CCCC2)S/C1=C\c1cn[nH]c1-c1ccccc1	x	n	x	x	x
COc1ccccc1C(=O)OCC(=O)Nc1ccccc1OC(F)F	n	n	n	n	n
N#Cc1c(Cl)nc(N/N=C/c2ccccc2)c(Cl)c1Cl	n	29	n	n	n
COc1ccc(NS(=O)(=O)c2ccc(OC)c(NC(=O)CCC3CCCCC3)c2)cc1	n	29	n	n	n
O=c1cc(-c2ccc(O)cc2)oc2cc(O)cc(O)c12	n	n	n	n	n
CCOC(=O)c1sc2cc([N+](=O)[O-])cc(SCC(=O)OC)c2c1N	n	25	n	n	n
COC(=O)c1cc(=O)c2c(ccc3oc(=O)ccc32)[nH]1	n	x	x	n	n
CC(/C=N/NC(=O)CSc1nnc(SCc2ccc(C)cc2)s1)=C\c1ccco1	n	x	x	x	n
CCN(CC)C(=O)c1ncn2c1C(=O)N[C@@H](C)C2	n	x	x	n	n
Cc1cccc(NC(=O)CSc2nc(C3CC3)nc3ccccc23)c1	n	n	n	n	n
COc1ccc2ccc3c(c2c1)N=CC1(O3)N(C)c2ccccc2C1(C)C (stereo not drawn)	x	33.1	n	x	x
COc1ccccc1-c1ncn(Cc2cccc(-c3ccccc3)c2)c1-c1ccco1	n	x	x	n	n
CC(=O)CC[C@@H]1CC[C@]2(CCCN(S(C)(=O)=O)C2)O1	n	x	x	x	n
SMILES	mABHD4 FP	pPAFAH FP inh	HTRA1 inhibitor	TCR-CD3 inh	SIAE inh
N=C1/C(=C/c2cccn2-c2ccc([N+](=O)[O-])cc2)C(=O)N=C2SC=CN12	n	n	n	n	n
CC(C)(c1ccccc1)c1ccc(OCC2CO2)cc1 (stereo not drawn)	n	25	n	n	n
Cc1cc(C)c(NC(=O)COC(=O)Cc2cccs2)c(C)c1	n	26	n	n	n
COC(=O)C1=C(C)N(Cc2ccc(Cl)cc2)C(=S)NC1c1cccc(OC)c1 (stereo not drawn)	n	x	x	n	n
CCCc1cc2c(O)ccc(O)c2c(=O)o1	n	x	x	n	n
O=C(OCc1ccccc1)N1C=CCC[C@@H]1c1c(Cl)cccc1Br	n	x	x	n	n
CCCC1/C(=N/O)CC(c2ccccc2)NC1c1ccccc1 (stereo not drawn)	n	27	n	n	n
O=C1NC(c2ccccc2)c2c(-c3ccccc3)n[nH]c21 (stereo not drawn)	n	x	x	n	n
Cc1noc(NS(=O)(=O)c2ccc(NC(=O)CCC3CCCCC3)cc2)c1C	n	32	n	n	n
O=C(/C=C/c1ccc(Br)cc1)c1ccco1	n	n	n	n	n
Cc1ccc(S(=O)(=O)Nc2ccc(Nc3ccccc3)cc2)cc1	n	29	n	n	n
O=S(=O)(Nc1ccc(-c2ccccc2)cc1)c1ccccc1	n	x	n	n	n
CCN(CC)S(=O)(=O)c1ccc(O)c(C(=O)OCC(=O)N2CCCC2)c1	n	n	n	n	n
COc1ccc2cc3c(N)c(C(=O)NCc4ccco4)sc3nc2c1	n	n	n	n	n
COc1ccc(NS(=O)(=O)c2cccc(NC(=O)c3ccccn3)c2)cc1	n	26	n	n	n
CC(=O)Nc1ccc2nc3c(=O)n(C)c(=O)n(C)c3nc2c1	n	30	n	n	n
O=C(NCc1ccco1)c1c2c(nc3ccccc13)CCC2	n	27	n	n	n
CSC1=NSC2=NC(=O)/C(=C/c3coc4ccc(O)cc4c3=O)C(=N)N12	n	29	n	n	n
CC(C)C(=O)OCCCN1C(=O)CCC12CCC(c1ccccc1)CC2 (stereo not drawn)	n	x	x	x	n
O=C1C=C(O)c2cccc(O)c2C1=O	41	n	n	n	n
Cc1cccc(C)c1NC(=O)C(C1CC1)n1c(=O)c(-c2cc3ccccc3[nH]2)nc2ccccc21 (stereo not drawn)	n	x	x	n	n
Cc1nc(C)c(C(=O)Nc2nc3c(C)cccc3s2)o1	n	30	n	n	n
Cc1cccc(Oc2cc(NC(=O)Cn3cnc([N+](=O)[O-])n3)cc([N+](=O)[O-])c2)c1	n	29	n	n	n
Cc1ccc(C(CCN(Cc2ccccc2)C(=O)c2ccco2)c2ccco2)cc1 (stereo not drawn)	n	30	n	n	n
O=c1c(O[C@@H]2O[C@H](CO)C(O)C2O)c(-c2ccc(O)c(O)c2)oc2cc(O)cc(O)c12 (stereo partly drawn)	x	n	n	x	x
O=c1cc(-c2ccc(O)c(O)c2)oc2cc(O[C@@H]3O[C@H](CO)[C@@H](O)[C@H](O)[C@H]3O)cc(O)c12	x	n	60	x	x
CCN1C(=O)[C@H]2[C@@H](c3ccc(SC4CCCCC4)cc3)N3CCCC[C@@]3(C(=O)OC)[C@H]2C1=O	n	n	n	n	n
Cc1ccc(C(=O)NCc2ccco2)cc1S(=O)(=O)Nc1cccc(C)c1C	n	33.0	n	n	n
CN=c1scc(C)n1/N=C/c1cc(Br)c(O)c(OC)c1	n	n	n	n	n
